Screening data from PubChem BioAssay.
This is a sample that favours compounds with a hit; in the whole collection about 1.3% have one here.
LANA-H2A inh: blocks KSHV LANA binding to histone H2A/H2B | inhibition, % (concentration not given with the values) | AID 2629 | cell-free LANA-H2A/H2B peptide, fluorescence polarization | Q9QR71 | hit rate 0.6% among 320,000; in the data active means inhibition mostly above about 10%, no sharp cut-off; inactive means mostly below about 6.7%
Target sequence (Q9QR71 whole entry, looked up): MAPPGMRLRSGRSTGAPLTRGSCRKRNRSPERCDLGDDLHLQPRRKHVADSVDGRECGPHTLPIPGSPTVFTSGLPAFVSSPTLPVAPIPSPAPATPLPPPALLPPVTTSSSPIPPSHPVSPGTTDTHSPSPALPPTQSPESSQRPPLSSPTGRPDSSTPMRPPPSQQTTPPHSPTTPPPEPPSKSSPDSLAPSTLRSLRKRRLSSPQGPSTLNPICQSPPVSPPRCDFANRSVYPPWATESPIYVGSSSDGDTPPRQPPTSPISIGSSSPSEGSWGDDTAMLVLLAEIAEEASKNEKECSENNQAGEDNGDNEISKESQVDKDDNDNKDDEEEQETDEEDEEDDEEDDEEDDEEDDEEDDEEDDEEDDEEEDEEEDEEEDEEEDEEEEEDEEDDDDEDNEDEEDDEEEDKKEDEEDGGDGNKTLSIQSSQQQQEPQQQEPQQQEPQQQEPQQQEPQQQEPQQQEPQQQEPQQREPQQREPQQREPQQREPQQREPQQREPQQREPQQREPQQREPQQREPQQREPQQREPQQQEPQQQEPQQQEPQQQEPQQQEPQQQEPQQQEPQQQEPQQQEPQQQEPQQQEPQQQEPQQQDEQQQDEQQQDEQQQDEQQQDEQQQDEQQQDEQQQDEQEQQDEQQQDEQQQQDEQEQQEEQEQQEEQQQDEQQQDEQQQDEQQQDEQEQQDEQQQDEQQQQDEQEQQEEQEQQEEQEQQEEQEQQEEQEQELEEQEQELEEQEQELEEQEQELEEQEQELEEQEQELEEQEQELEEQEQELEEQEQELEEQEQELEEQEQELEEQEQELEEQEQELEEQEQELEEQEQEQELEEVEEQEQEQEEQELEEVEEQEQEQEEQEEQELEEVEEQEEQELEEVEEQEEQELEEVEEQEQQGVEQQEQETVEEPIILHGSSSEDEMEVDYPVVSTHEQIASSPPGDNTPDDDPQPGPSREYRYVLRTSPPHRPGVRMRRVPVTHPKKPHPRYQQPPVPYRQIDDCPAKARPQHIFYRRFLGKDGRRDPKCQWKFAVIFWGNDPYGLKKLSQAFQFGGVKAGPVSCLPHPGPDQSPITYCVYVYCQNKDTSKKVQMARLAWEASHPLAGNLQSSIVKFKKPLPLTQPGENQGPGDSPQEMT
Lipid droplet: modulators of hepatic lipid droplet formation. AML12 mouse hepatocytes, oleate lipid droplets, BODIPY imaging. inhibition, % at 6.5 µM. hit rate 0.4% among 240,000;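 active means lipid droplet intensity inhibited by at least 50%, with more than 500 cells counted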
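Material – AML12 mouse liver cells · Also added – oleate loading, 100 µM · Compound dosing – 6.5 µM single-point dosing · Times – overnight treatment with compound plus oleate · Measured by – fluorescence imaging, 20x objective, two fields per well · Read-out – percent inhibition of filter-corrected integrated lipid droplet intensity per well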
STK33 inh: inhibitors of human STK33 kinase. purified STK33, MBP phosphorylation, ADP-Glo luminescence. inhibition, % at 10 µM. AID 2661. Q9BYT3. hit rate 0.073% among 320,000;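 active means inhibition at or above 25%, using the most active replicate where run in duplicate; inactive means inhibition below 25%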
GSK3A inh: human GSK-3 alpha kinase inhibition; ADP-Glo luminescence, 60 min; inhibition, % at 10 µM; hit rate 0.1% among 320,000;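 active means more than half of replicates show inhibition above 20%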;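 further: GST-tagged GSK-3 alpha with peptide substrate and 25 µM ATP; 0% = DMSO neutral wells and 100% = GW8510 positive control wells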
H9c2 TAG inh: reduces triacylglycerol accumulation in H9c2 cells | Nile Red lipid (TAG) fluorescence; cells loaded with 200 µM oleic acid | inhibition, % at 12.5 µM | hit rate 0.66% among 230,000;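 active means pattern-corrected inhibition of lipid staining of at least 50% with the nuclear-stain viability signal not falling by more than 50%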;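 further: 0% = DMSO wells and 100% = triacsin C control wells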
GSK3beta inhib: blocks human GSK3beta kinase activity; hit rate 0.038% among 300,000; AID 2097; GST-GSK3beta kinase, ADP-Glo luminescence, 60 min; stronger effect = lower value; P49841; activity score (negative = inhibition), % at 10 µM;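 active means more than half of replicate wells score below -50%, meaning over 50% inhibition versus plate controls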;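 further: 0% = median DMSO wells and -100% = median GW8510 positive control wells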
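Test system – GST-tagged human GSK3beta kinase, cell-free · Incubation – 60 min enzyme reaction, room temperature · Signal – ADP-Glo luminescence · Also added – peptide substrate and ATP at 25 µM · Controls – DMSO neutral wells and GW8510 at 20 µM as positive · Buffer or medium – Tris/MgCl2 kinase buffer · Measure – Luminescence-derived activity versus plate DMSO and GW8510 wells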
Lipid drop inh: confirmation of inhibitors of hepatic lipid droplet formation. shares compounds with Lipid droplet. AML12 mouse hepatocytes, BODIPY lipid droplet imaging; droplets induced with 100 µM oleic acid. inhibition, % at 5.2 µM. hit rate 65% among 870;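 active means inhibition of lipid droplet metric at least 50%, with more than 300 cells in each of four replicates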;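 further: plate controls were DMSO with oleic acid for no effect and 5 µM Triacsin-C for full effect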
AML12 cytotox: AML12 hepatocyte cytotoxicity (counter-screen) | AML12 mouse hepatocytes, DAPI nuclear morphology cytotoxicity imaging; stronger effect = higher value; cells fed 100 µM oleate overnight | shares compounds with Lipid droplet | z-score at 5 µM | hit rate 3% among 870; in the data active means z-score above about 6.3;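 further: compound exposure lasted overnight at 37 °C before fixation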
AML12 tox ATP: confirmation of cytotoxicity in AML12 mouse hepatocytes | shares compounds with Lipid droplet | AML12 mouse hepatocyte viability, ATP luminescence; cells loaded with 100 µM oleic acid | cytotoxicity, % at 50 µM | 530 tested, under 10 active;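 active means cytotoxicity above 50% in each of four replicates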;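 further: compound exposure lasted overnight at 37 °C before the ATP read; 0% = DMSO-treated cells and 100% = wells with no cells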
Starred values were filed as active, the others as inactive; nt = no result shown.

SMILES	LANA-H2A inh	Lipid droplet	STK33 inh	GSK3A inh	H9c2 TAG inh	GSK3beta inhib	Lipid drop inh	AML12 cytotox	AML12 tox ATP
COC(=O)c1ccc2c(c1)NC(=O)C(N(CC(C)C)CC(C)C)S2 (centres undefined)	0	84*	-2	-1	-13	-2	15	-0.35	nt
CCOC(=O)/C(C(=O)Nc1ccccc1Cl)=C1/NC(C)(C)Cc2ccccc21	0	53*	0	-2	nt	2	32	0.35	nt
CCC(C)C(=O)N1c2ccccc2C(=C2SC(C(=O)OC)=C(C(=O)OC)S2)C(=S)C1(C)C (centres undefined)	3	67*	-2	0	49	0	112*	0.24	6
COc1ccc(C(=O)OC(C)C(=O)Nc2cc(C(F)(F)F)ccc2Cl)c(OC)c1OC (centres undefined)	0	80*	-2	1	nt	1	107*	-0.28	0
C/C(=N\Nc1nc(-c2ccccc2)cs1)c1cccs1	-2	52*	-1	0	nt	-4	96*	-1.2	28
COc1ccc(C(=O)NC(=C(Cl)Cl)S(=O)(=O)c2ccc(C)cc2)cc1	-3	-1	0	3	-4	4	nt	nt	nt
CC(C)CNS(=O)(=O)c1ccc(CCC(=O)O)cc1	0	1	1	2	nt	0	nt	nt	nt
CCn1cc(CCCC(=O)NCc2ccccc2OC)c2ccccc21	-1	88*	-1	2	nt	0	100*	-0.56	15
Cc1cc2oc(C(=O)Nc3nonc3C)c(C)c2cc1C	-4	18	0	2	nt	1	nt	nt	nt
Cc1ccc(C(=O)NCCc2csc(-c3cccnc3)n2)cc1	0	7	-1	0	13	0	nt	nt	nt
CC1(C)OC(c2ccccc2)=C/C(=C/C=C2C(=O)c3ccccc3C2=O)O1	-5	73*	1	0	12	1	27	0.25	nt
CC(C)(C)N(Cc1ccccc1)C(=O)CN1C(=O)c2ccccc2C1=O	-5	8	1	1	nt	3	nt	nt	nt
C=Cc1cc2c(cc1O)CCC1C2CCC2(C)C(O)CCC12 (centres undefined)	nt	nt	nt	nt	3	nt	nt	nt	nt
CC[C@]12c3[nH]c4ccc(Cl)cc4c3CCN1C(=O)[C@@H](CC(=O)NCC13CC4CC(CC(C4)C1)C3)C[C@@H]2C(=O)N1CCN(C(=O)C2CC2)CC1	nt	nt	nt	nt	41	nt	nt	nt	nt
CCCN1CCC(=NNc2ccc(S(=O)(=O)N3CCOCC3)cc2[N+](=O)[O-])CC1	-2	-126	0	3	nt	6	nt	nt	nt
CS(=O)(=O)N(CC(=O)Nc1ccc2c(c1)OCO2)Cc1ccccc1	-1	54*	0	1	nt	-3	69	-0.96	7
CCN(CC)S(=O)(=O)c1ccc2c(c1)nc(SCC(=O)NCC1CCCO1)n2CC (centres undefined)	-3	nt	0	-2	6	3	nt	nt	nt
Oc1ccc(N=Nc2ccc3c(c2)OCCO3)c(O)c1	4	10	4	4	-1	-6	nt	nt	nt
Cc1cc(C)cc(NC(=O)N2CCC(C(=O)c3ccc(F)cc3)CC2)c1	-3	67*	0	0	nt	-10	96*	0.074	13
FC(F)(F)c1ccc(Cl)c(NC(=S)N/N=C/c2ccccc2C(F)(F)F)c1	-2	52*	0	1	nt	-3	104*	0.61	1
CCOC(=O)c1sc2nc3c(SCC(=O)O)cc(C(=O)c4ccccc4O)cn3c(=O)c2c1C	2	7	-3	-2	4	2	nt	nt	nt
COc1ccc(Cl)c(NC(=O)C/C(C)=N/NC(=O)CCc2ccccc2)c1	-6	122*	2	-1	nt	0	99*	-0.55	12
Cc1ccc(-n2nc3c(=O)n(CC(=O)NC(C)CCc4ccccc4)nc(C)c3c2C)cc1 (centres undefined)	1	88*	-1	5	nt	0	77*	-0.48	5
CCOC(=O)c1c(C)[nH]c(C)c1S(=O)(=O)N1CCN(c2ccc([N+](=O)[O-])cc2)CC1	0	93*	-1	-1	nt	-3	-33	0.74	nt
Cn1c(CCc2ccccc2)nnc1SCC(=O)N1CCOCC1	3	-20	-1	0	-2	-3	nt	nt	nt
SMILES	LANA-H2A inh	Lipid droplet	STK33 inh	GSK3A inh	H9c2 TAG inh	GSK3beta inhib	Lipid drop inh	AML12 cytotox	AML12 tox ATP
C[C@]12c3[nH]c4ccc(Cl)cc4c3CCN1C(=O)[C@@H](CC(=O)NCc1cccc(C(F)(F)F)c1)C[C@@H]2C(=O)N1CCOCC1	nt	nt	nt	nt	29	nt	nt	nt	nt
Cc1ccc(/C=C/c2nc3ccccc3c(=O)n2CCc2ccccc2)cc1	9	5	0	-1	nt	3	nt	nt	nt
CCOC(=O)C1=C(CSc2nc(-c3ccccc3)ccc2C#N)OC(N)=C(C#N)C1c1cccnc1 (centres undefined)	1	2	-2	0	-28	-2	nt	nt	nt
CCCCn1c(=O)[nH]c(=O)c2c1nc(-c1ccc(C(F)(F)F)cc1)n2C	2	18	0	1	19	2	nt	nt	nt
CCOc1ccc(CCNC(=O)c2cc(C)nc3ccccc23)cc1OCC	1	62*	0	-4	31	1	71*	0.041	17
COc1cc2c(cc1NC(=S)NC(=O)c1c(OC)cccc1OC)oc1ccccc12	2	105*	-2	-1	nt	0	106*	0.45	18
COc1ccc(-c2csc(NNC3=NCCCCC3)n2)cc1	-3	115*	0	0	nt	0	112*	-0.25	32
CCCCCCn1c(N2CCN(c3cccc(Cl)c3)CC2)nc2c1c(=O)[nH]c(=O)n2C	1	nt	0	-1	32	-1	nt	nt	nt
Cc1c(N=Cc2c(O)n(C)c(=O)c3ccccc23)c(=O)n(-c2ccccc2)n1C	3	nt	-1	-1	nt	nt	nt	nt	nt
COc1ccc2[nH]cc(C(=O)CN3CC(C)CC(C)C3)c2c1 (centres undefined)	0	-1	0	-3	nt	2	nt	nt	nt
CCOc1ccc(CCNC(=O)CCNC(=O)c2ccccc2Cl)cc1OCC	-24	68*	-1	0	28	-1	88*	0.71	13
CC(=O)c1cccc(NC(=O)CN2C(=O)NC(C)(C)C2=O)c1	-1	nt	-2	-1	11	nt	nt	nt	nt
Cc1nn(-c2ccc([N+](=O)[O-])cc2)c2c1C(c1cccc(Br)c1)N1C(=N2)C(=O)Nc2ccccc21 (centres undefined)	-1	118*	0	-2	nt	1	82*	0.12	-5
COc1ccc(C(=O)O/N=C(\N)c2ccccn2)cc1	3	66*	37*	51*	nt	-40	20	-0.24	nt
COc1ccc(C2CC(c3ccc(OC)cc3)n3nc(NS(C)(=O)=O)nc3N2)cc1 (centres undefined)	-2	nt	-1	-5	-5	1	nt	nt	nt
